From ChEMBL document CHEMBL4130523, “Targeting the Allosteric Site of Oncoprotein BCR-ABL as an Alternative Strategy for Effective Target Protein Degradation” (ACS Med Chem Lett, 2017)
Active and inactive are the calls of the source. The rule behind the calls is not given here.

Assays:
[1] = target: Tyrosine-protein kinase ABL1 (Homo sapiens, UniProt P00519); assay: Inhibition of recombinant human His-tagged full length ABL1 allosteric site expressed in baculovirus expression system by TR-FRET assay
Sequence of Tyrosine-protein kinase ABL1 (P00519 whole entry): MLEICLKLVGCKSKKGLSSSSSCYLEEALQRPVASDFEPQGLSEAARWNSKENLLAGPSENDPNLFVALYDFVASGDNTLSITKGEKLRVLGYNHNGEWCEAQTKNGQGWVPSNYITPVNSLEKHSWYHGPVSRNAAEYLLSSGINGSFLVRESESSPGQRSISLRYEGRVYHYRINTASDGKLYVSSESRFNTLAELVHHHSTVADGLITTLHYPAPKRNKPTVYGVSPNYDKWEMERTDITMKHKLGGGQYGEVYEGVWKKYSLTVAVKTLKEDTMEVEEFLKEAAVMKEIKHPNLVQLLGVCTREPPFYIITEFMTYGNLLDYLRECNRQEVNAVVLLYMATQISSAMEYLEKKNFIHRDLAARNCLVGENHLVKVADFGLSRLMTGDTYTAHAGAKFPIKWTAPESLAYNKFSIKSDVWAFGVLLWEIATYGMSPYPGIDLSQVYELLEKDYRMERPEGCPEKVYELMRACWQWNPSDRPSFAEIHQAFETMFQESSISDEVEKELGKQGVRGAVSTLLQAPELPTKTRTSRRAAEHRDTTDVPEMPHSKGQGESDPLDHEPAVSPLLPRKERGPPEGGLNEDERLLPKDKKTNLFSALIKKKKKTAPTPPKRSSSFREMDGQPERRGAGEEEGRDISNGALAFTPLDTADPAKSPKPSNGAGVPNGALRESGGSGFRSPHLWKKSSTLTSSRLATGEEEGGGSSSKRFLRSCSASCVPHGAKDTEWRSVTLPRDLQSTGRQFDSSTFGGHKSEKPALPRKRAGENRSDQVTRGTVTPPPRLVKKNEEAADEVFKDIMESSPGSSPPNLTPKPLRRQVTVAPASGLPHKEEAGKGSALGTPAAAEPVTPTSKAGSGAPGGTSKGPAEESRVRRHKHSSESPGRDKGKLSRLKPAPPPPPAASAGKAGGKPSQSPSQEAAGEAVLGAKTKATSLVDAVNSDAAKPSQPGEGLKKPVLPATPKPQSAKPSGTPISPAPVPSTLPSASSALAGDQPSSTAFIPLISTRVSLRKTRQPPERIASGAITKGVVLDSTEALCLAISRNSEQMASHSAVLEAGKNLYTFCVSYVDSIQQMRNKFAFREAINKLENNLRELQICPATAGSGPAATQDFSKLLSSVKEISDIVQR

[2] = target: Baculoviral IAP repeat-containing protein 2 (Homo sapiens, UniProt Q13490); assay: Inhibition of recombinant human His-tagged cIAP1 (Leu250 to Gly350 residues) expressed in Escherichia coli by TR-FRET assay
Sequence of Baculoviral IAP repeat-containing protein 2 (Q13490 whole entry): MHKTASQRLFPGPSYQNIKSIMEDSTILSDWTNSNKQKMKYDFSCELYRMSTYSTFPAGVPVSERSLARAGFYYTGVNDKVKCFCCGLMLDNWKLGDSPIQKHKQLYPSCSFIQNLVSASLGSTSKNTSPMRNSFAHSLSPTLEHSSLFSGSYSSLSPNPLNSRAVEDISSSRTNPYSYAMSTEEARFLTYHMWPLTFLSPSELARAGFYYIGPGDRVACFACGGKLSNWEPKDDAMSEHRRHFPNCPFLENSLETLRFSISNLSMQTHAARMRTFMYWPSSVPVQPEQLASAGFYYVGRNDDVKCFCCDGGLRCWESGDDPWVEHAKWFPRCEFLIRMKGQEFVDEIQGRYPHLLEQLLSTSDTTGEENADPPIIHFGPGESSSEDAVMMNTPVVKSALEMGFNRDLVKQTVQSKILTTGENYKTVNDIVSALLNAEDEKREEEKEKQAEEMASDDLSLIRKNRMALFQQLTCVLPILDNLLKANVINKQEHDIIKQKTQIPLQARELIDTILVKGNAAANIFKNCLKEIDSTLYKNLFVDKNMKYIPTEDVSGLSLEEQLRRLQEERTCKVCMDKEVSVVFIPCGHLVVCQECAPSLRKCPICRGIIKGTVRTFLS

[3] = target: Baculoviral IAP repeat-containing protein 3 (Homo sapiens, UniProt Q13489); assay: Inhibition of recombinant human His-tagged cIAP2 (Gln238 to Ser349 residues) expressed in Escherichia coli by TR-FRET assay
Sequence of Baculoviral IAP repeat-containing protein 3 (Q13489 whole entry): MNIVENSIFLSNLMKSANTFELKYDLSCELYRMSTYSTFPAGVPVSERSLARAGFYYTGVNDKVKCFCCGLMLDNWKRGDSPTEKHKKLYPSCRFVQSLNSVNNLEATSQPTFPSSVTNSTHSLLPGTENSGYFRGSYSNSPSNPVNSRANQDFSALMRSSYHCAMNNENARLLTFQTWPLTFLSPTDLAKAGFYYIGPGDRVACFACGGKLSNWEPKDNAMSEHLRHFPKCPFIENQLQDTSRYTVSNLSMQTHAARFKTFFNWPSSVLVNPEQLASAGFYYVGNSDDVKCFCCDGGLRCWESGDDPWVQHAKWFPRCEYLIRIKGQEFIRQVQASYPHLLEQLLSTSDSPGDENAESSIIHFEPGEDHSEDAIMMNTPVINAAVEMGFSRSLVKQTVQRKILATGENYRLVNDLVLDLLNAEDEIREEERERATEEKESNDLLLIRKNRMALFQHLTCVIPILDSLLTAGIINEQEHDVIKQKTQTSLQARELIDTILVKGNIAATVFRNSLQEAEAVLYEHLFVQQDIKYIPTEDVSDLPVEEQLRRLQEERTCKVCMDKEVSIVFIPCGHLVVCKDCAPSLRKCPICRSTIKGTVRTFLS

[4] = target: E3 ubiquitin-protein ligase XIAP (Homo sapiens, UniProt P98170); assay: Inhibition of recombinant human His-tagged XIAP (Asn252 to Thr356 residues) expressed in Escherichia coli by TR-FRET assay
Sequence of E3 ubiquitin-protein ligase XIAP (P98170 whole entry): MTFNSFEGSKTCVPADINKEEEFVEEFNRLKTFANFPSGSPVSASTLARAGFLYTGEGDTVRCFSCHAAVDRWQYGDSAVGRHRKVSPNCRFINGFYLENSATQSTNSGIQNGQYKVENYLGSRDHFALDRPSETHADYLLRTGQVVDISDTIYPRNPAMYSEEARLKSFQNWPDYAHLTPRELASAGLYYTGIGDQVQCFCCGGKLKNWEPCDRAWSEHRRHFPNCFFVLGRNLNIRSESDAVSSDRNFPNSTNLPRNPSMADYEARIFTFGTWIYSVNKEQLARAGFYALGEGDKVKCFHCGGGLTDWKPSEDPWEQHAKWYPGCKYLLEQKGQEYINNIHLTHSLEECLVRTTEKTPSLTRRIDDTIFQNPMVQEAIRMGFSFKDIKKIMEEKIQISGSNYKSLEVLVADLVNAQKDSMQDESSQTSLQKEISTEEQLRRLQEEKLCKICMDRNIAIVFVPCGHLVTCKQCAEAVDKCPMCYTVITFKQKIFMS

[5] = target: Baculoviral IAP repeat-containing protein 2/Tyrosine-protein kinase ABL1/Breakpoint cluster region protein (Homo sapiens) (UniProt P00519+P11274+Q13490); assay: Induction of cIAP1-mediated BCR-ABL degradation in human K562 cells at 100 nM after 6 hrs by Western blot analysis relative to beta-actin; format: cell-based
Sequence of Baculoviral IAP repeat-containing protein 2/Tyrosine-protein kinase ABL1/Breakpoint cluster region protein (Homo sapiens) (P00519 whole entry, looked up): as the sequence (P00519 whole entry) above
Sequence of Baculoviral IAP repeat-containing protein 2/Tyrosine-protein kinase ABL1/Breakpoint cluster region protein (Homo sapiens) (P11274 whole entry, looked up): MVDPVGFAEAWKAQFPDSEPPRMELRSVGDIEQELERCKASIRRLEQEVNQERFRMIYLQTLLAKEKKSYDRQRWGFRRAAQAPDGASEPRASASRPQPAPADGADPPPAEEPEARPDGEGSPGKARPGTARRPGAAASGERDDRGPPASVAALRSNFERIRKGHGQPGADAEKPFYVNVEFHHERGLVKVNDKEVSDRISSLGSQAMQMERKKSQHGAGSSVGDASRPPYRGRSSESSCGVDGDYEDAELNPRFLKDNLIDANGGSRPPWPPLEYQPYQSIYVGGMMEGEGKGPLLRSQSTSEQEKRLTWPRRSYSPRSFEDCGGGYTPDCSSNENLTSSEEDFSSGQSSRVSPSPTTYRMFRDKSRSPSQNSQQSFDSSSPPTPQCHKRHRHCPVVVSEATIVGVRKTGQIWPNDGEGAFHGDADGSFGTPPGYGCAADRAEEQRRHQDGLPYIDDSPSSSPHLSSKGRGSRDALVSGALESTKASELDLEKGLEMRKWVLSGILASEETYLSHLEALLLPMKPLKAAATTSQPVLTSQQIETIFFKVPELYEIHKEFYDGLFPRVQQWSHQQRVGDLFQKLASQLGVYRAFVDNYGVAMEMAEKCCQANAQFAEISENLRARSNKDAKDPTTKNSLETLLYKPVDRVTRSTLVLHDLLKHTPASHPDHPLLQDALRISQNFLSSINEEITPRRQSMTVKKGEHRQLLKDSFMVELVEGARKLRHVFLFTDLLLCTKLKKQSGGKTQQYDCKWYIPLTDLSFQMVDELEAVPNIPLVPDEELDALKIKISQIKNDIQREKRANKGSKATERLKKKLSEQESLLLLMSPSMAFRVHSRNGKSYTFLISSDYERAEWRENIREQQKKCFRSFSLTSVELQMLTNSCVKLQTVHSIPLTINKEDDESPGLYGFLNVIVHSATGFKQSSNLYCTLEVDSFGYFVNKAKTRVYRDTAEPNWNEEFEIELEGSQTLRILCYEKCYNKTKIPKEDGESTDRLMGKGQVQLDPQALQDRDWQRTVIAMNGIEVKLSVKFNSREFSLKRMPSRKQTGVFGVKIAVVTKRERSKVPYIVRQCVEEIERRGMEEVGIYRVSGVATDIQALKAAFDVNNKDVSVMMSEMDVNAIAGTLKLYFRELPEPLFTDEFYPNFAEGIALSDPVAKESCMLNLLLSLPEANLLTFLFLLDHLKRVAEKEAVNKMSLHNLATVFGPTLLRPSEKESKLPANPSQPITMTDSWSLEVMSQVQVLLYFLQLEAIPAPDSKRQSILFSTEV
Sequence of Baculoviral IAP repeat-containing protein 2/Tyrosine-protein kinase ABL1/Breakpoint cluster region protein (Homo sapiens) (Q13490 whole entry, looked up): as the sequence (Q13490 whole entry) above
Procedure, shortened: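 K562 cells were treated for 6 h with test agent at graded concentrations, or with IAP ligand 4 at 10 μM as competitor. BCR-ABL was then immunoblotted. BCR-ABL band intensity was normalized to β-actin and expressed relative to a vehicle control set at 100. Means ± standard deviation, n = 3.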

[6] = target: T1, Bcr/Abl fusion protein (Homo sapiens) (UniProt P00519+P11274); assay: Inhibition of BCR-ABL phosphorylation in human K562 cells at 100 nM after 6 hrs by Western blot analysis relative to beta-actin; format: cell-based
T1 sequence (P00519 whole entry, looked up, the tested form may be a part): as the sequence (P00519 whole entry) above
T1 sequence (P11274 whole entry, looked up, the tested form may be a part): as the sequence (P11274 whole entry, looked up) above

[7] = target: T1, Bcr/Abl fusion protein (Homo sapiens); assay: Inhibition of BCR-ABL in human K562 cells assessed as reduction in STAT5 phosphorylation at 100 nM after 6 hrs by Western blot analysis; format: cell-based
Procedure, shortened: (§1)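 K562 cells were exposed to 100 nM compound for 6 h. Lysates were immunoblotted for phosphorylated STAT5 and phosphorylated CrkL, which are BCR-ABL substrates, alongside phosphorylated BCR-ABL.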

[8] = target: T1, Bcr/Abl fusion protein (Homo sapiens); assay: Inhibition of BCR-ABL in human K562 cells assessed as reduction in CrkL phosphorylation at 100 nM after 6 hrs by Western blot analysis; format: cell-based; procedure, shortened: as §1
K562 [9] = assay: Growth inhibition of human K562 cells up to 1000 nM after 48 hrs by WST-8 assay; format: functional, cell-based
Procedure, shortened: (§2)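 Cells exposed for 48 h to a graded concentration series of compound. Growth was read per well and reported as mean ± standard deviation of triplicate (n = 3) determinations.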

K562 [10] = assay: Growth inhibition of human K562 cells at >= 100 nM after 48 hrs by WST-8 assay; format: functional, cell-based; procedure, shortened: as §2
KCL-22 = assay: Growth inhibition of human KCL22 cells up to 1000 nM after 48 hrs by WST-8 assay; format: functional, cell-based; procedure, shortened: as §2
MOLT-4 = assay: Growth inhibition of human MOLT4 cells up to 1000 nM after 48 hrs by WST-8 assay; format: functional, cell-based; procedure, shortened: as §2
Jurkat = assay: Growth inhibition of human Jurkat cells up to 1000 nM after 48 hrs by WST-8 assay; format: functional, cell-based; procedure, shortened: as §2

IC50 [1] [nM]	IC50 [2] [nM]	inhibition [7]	inhibition [8]	Compound	also measured
2000	220	–	–	CN[C@@H](C)C(=O)N[C@H](C(=O)N1CCC[C@H]1c1nc(C(=O)c2cccc(OCCOCCOCCNC(=O)c3cccc(-c4cc(Nc5ccc(OC(F)(F)F)cc5)ncn4)c3)c2)cs1)C1CCCCC1	–
340	> 1000	–	–	CN[C@@H](C)C(=O)N(C)[C@H](C(=O)N1CCC[C@H]1c1nc(C(=O)c2cccc(OCCOCCOCCNC(=O)C3CCN(c4ncc(C(=O)Nc5ccc(OC(F)(F)Cl)cc5)cc4-c4ccn[nH]4)C3)c2)cs1)C1CCCCC1 (stereo partly specified)	IC50 [3]: > 1000 nM; IC50 [4]: > 1000 nM; fold change (FC) [5]: 102
35	–	Active	Active	COC(=O)C1CCN(c2ncc(C(=O)Nc3ccc(OC(F)(F)Cl)cc3)cc2-c2ccn[nH]2)C1 (stereo unspecified)	fold change (FC) [6]: 92
–	4.8	–	–	CN[C@@H](C)C(=O)N[C@H](C(=O)N1CCC[C@H]1c1nc(C(=O)c2cccc(OC)c2)cs1)C1CCCCC1	growth inhibition (GI) (K562 [9]): inactive
360	86	Active	Active	CN[C@@H](C)C(=O)N[C@H](C(=O)N1CCC[C@H]1c1nc(C(=O)c2cccc(OCCOCCOCCNC(=O)C3CCN(c4ncc(C(=O)Nc5ccc(OC(F)(F)Cl)cc5)cc4-c4ccn[nH]4)C3)c2)cs1)C1CCCCC1 (stereo partly specified)	growth inhibition (GI) (K562 [10]): Active; growth inhibition (GI) (KCL-22): Active; growth inhibition (GI) (MOLT-4): inactive; growth inhibition (GI) (Jurkat): inactive
